Results from ChEMBL document CHEMBL2390929, “New nitric oxide donating 1,2,4-triazole/oxime hybrids: synthesis, investigation of anti-inflammatory, ulceroginic liability and antiproliferative activities” (Bioorg Med Chem, 2013).

Assays:
SW-620 = assay: Cytotoxicity against human SW620 cells assessed as cell growth at 10^-5 M after 48 hrs by SRB assay; type: functional; settings: SW-620, 48 h, read-out: Activity
Procedure, shortened: (§1)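 NCI-60 one-dose screen across nine tumour subpanels. Each agent added once at 10^-5 M, cultures incubated 48 h. Endpoint is sulforhodamine B protein staining read spectrophotometrically. Output is percent growth of treated cells relative to untreated controls.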

Rattus norvegicus [1] = assay: Antiinflammatory activity in albino rat assessed as inhibition of carrageenan-induced paw edema at 0.28 mmol/kg, po after 2 hrs relative to control; type: functional
Procedure, shortened: (§2)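 Adult male albino rats (120–140 g), four per group, fasted 24 h with water allowed. Test agent suspended in 0.5% w/v aqueous CMC and given orally at 0.28 mmol/kg; controls received CMC alone. After 30 min, 0.1 mL fresh 1% carrageenan in saline was injected subplantar into the right hind paw and saline into the left. Paw thickness was measured by Vernier caliper; % inhibition = [(VR−VL)control − (VR−VL)treated]/(VR−VL)control ×100. Mean ± SEM, one-way ANOVA.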

NCI-H522 = assay: Cytotoxicity against human NCI-H522 cells assessed as cell growth at 10^-5 M after 48 hrs by SRB assay; type: functional; settings: NCI-H522, 48 h, read-out: Activity
Procedure, shortened: (§3)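 NCI 60-cell-line primary one-dose screen across nine tumour subpanels. Compound added at a single concentration of 10^-5 M and cultures incubated 48 h. Endpoint was sulforhodamine B protein staining read spectrophotometrically, with growth expressed as percent of untreated control cells.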

HT-29 = assay: Cytotoxicity against human HT-29 cells assessed as cell growth at 10^-5 M after 48 hrs by SRB assay; type: functional; settings: HT-29, 48 h, read-out: Activity; procedure, shortened: as §3
[2] = Cytotoxicity against human EKVX cells assessed as cell growth at 10^-5 M after 48 hrs by SRB assay; type: functional; settings: read-out: Activity; procedure, shortened: as §3
SF-539 = assay: Cytotoxicity against human SF539 cells assessed as cell growth at 10^-5 M after 48 hrs by SRB assay; type: functional; settings: SF-539, 48 h, read-out: Activity; procedure, shortened: as §3
RXF 393 = assay: Cytotoxicity against human RXF393 cells assessed as cell growth at 10^-5 M after 48 hrs by SRB assay; type: functional; settings: RXF 393, 48 h, read-out: Activity; procedure, shortened: as §3
NCI/ADR-RES = assay: Cytotoxicity against human NCI/ADR-RES cells assessed as cell growth at 10^-5 M after 48 hrs by SRB assay; type: functional; settings: read-out: Activity; procedure, shortened: as §3
SF-268 = assay: Cytotoxicity against human SF268 cells assessed as cell growth at 10^-5 M after 48 hrs by SRB assay; type: functional; settings: SF-268, 48 h, read-out: Activity; procedure, shortened: as §3
HL-60(TB) = assay: Cytotoxicity against human HL-60(TB) cells assessed as cell growth at 10^-5 M after 48 hrs by SRB assay; type: functional; settings: HL-60, 48 h, read-out: Activity
Procedure, shortened: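 NCI 60-cell-line one-dose screen: compound added to cultures at a single concentration of 10^-5 M, incubated 48 h. End point by sulforhodamine B protein staining, read spectrophotometrically. Value is percent growth of treated cells relative to untreated control cells.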

KM12 = assay: Cytotoxicity against human KM12 cells assessed as cell growth at 10^-5 M after 48 hrs by SRB assay; type: functional; settings: KM12, 48 h, read-out: Activity; procedure, shortened: as §3
HCC 2998 = assay: Cytotoxicity against human HCC2998 cells assessed as cell growth at 10^-5 M after 48 hrs by SRB assay; type: functional; settings: HCC 2998, 48 h, read-out: Activity; procedure, shortened: as §3
Rattus norvegicus [3] = assay: Antiinflammatory activity in albino rat assessed as inhibition of carrageenan-induced paw edema at 0.28 mmol/kg, po after 5 hrs relative to control; type: functional; procedure, shortened: as §2
SK-MEL-5 = assay: Cytotoxicity against human SK-MEL-5 cells assessed as cell growth at 10^-5 M after 48 hrs by SRB assay; type: functional; settings: SK-MEL-5, 48 h, read-out: Activity; procedure, shortened: as §1
SNB-75 = assay: Cytotoxicity against human SNB75 cells assessed as cell growth at 10^-5 M after 48 hrs by SRB assay; type: functional; settings: SNB-75, 48 h, read-out: Activity; procedure, shortened: as §1
SN12C = assay: Cytotoxicity against human SN12C cells assessed as cell growth at 10^-5 M after 48 hrs by SRB assay; type: functional; settings: read-out: Activity; procedure, shortened: as §1
K562 = assay: Cytotoxicity against human K562 cells assessed as cell growth at 10^-5 M after 48 hrs by SRB assay; type: functional; settings: K562, 48 h, read-out: Activity; procedure, shortened: as §3
CCRF-CEM = assay: Cytotoxicity against human CCRF-CEM cells assessed as cell growth at 10^-5 M after 48 hrs by SRB assay; type: functional; settings: read-out: Activity; procedure, shortened: as §3
OVCAR-5 = assay: Cytotoxicity against human OVCAR5 cells assessed as cell growth at 10^-5 M after 48 hrs by SRB assay; type: functional; settings: OVCAR-5, 48 h, read-out: Activity; procedure, shortened: as §3
Malme-3M = assay: Cytotoxicity against human MALME-3M cells assessed as cell growth at 10^-5 M after 48 hrs by SRB assay; type: functional; settings: read-out: Activity; procedure, shortened: as §3
SK-MEL-28 = assay: Cytotoxicity against human SK-MEL-28 cells assessed as cell growth at 10^-5 M after 48 hrs by SRB assay; type: functional; settings: SK-MEL-28, 48 h, read-out: Activity; procedure, shortened: as §1
OVCAR-4 = assay: Cytotoxicity against human OVCAR4 cells assessed as cell growth at 10^-5 M after 48 hrs by SRB assay; type: functional; settings: OVCAR-4, 48 h, read-out: Activity; procedure, shortened: as §3
[4] = Induction of nitric oxide release in phosphate buffer at pH 7.4 at 0.1 mM after 1 hr by Griess method in presence of 0.5 mM of N-acetylcysteine; type: physicochemical; settings: pH 7.4, 1 h, 100 µM
Procedure, shortened: (§4)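 Compound in DMF diluted to final 10^-4 M in 1:1 50 mM phosphate buffer pH 7.4/MeOH with 5×10^-4 M N-acetylcysteine, 37 °C. Aliquot mixed with Griess reagent, 10 min at room temperature, A546 read. Nitrite quantified against sodium nitrite standards (10–80 nmol/mL); NO expressed as mol/mol. n = 4 reaction mixtures per compound.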

COLO 205 = assay: Cytotoxicity against human COLO205 cells assessed as cell growth at 10^-5 M after 48 hrs by SRB assay; type: functional; settings: COLO 205, 48 h, read-out: Activity; procedure, shortened: as §3
MCF7 = assay: Cytotoxicity against human MCF7 cells assessed as cell growth at 10^-5 M after 48 hrs by SRB assay; type: functional; settings: MCF7, 48 h, read-out: Activity; procedure, shortened: as §3
NCI-H460 = assay: Cytotoxicity against human NCI-H460 cells assessed as cell growth at 10^-5 M after 48 hrs by SRB assay; type: functional; settings: NCI-H460, 48 h, read-out: Activity; procedure, shortened: as §3
HOP-62 = assay: Cytotoxicity against human HOP62 cells assessed as cell growth at 10^-5 M after 48 hrs by SRB assay; type: functional; settings: HOP-62, 48 h, read-out: Activity; procedure, shortened: as §3
[5] = Induction of nitric oxide release in phosphate buffer at pH 7.4 at 0.1 mM after 3 hrs by Griess method in presence of 0.5 mM of N-acetylcysteine; type: physicochemical; settings: pH 7.4, 3 h, 100 µM; procedure, shortened: as §4
IGROV-1 = assay: Cytotoxicity against human IGROV1 cells assessed as cell growth at 10^-5 M after 48 hrs by SRB assay; type: functional; settings: IGROV-1, 48 h, read-out: Activity; procedure, shortened: as §3

Compound	growth at 10 µM (SW-620) [%]	inhibition in vivo at 280 µmol/kg (Rattus norvegicus [1]) [%]	growth at 10 µM (NCI-H522) [%]	growth at 10 µM (HT-29) [%]	growth at 10 µM [2] [%]	growth at 10 µM (SF-539) [%]	growth at 10 µM (RXF 393) [%]	growth at 10 µM (NCI/ADR-RES) [%]	growth at 10 µM (SF-268) [%]	growth at 10 µM (HL-60(TB)) [%]	growth at 10 µM (KM12) [%]	growth at 10 µM (HCC 2998) [%]	inhibition in vivo at 280 µmol/kg (Rattus norvegicus [3]) [%]	growth at 10 µM (SK-MEL-5) [%]	growth at 10 µM (SNB-75) [%]	growth at 10 µM (SN12C) [%]	growth at 10 µM (K562) [%]	growth at 10 µM (CCRF-CEM) [%]	growth at 10 µM (OVCAR-5) [%]	growth at 10 µM (Malme-3M) [%]	also measured
COc1ccc(-c2nnc(SC/C(=N/O)c3ccccc3)n2-c2ccccc2)cc1OC	110	61	88.8	97.5	101	103	102	93.2	110	68.2	99.8	114	78	85.8	91.4	94.5	88.7	84.4	100	93.7	growth at 10 µM (SK-MEL-28): 113%; growth at 10 µM (OVCAR-4): 90.4%; Activity [4]: 0.15 mol/mol; growth at 10 µM (COLO 205): 100%; growth at 10 µM (MCF7): 100%; growth at 10 µM (NCI-H460): 114%; growth at 10 µM (HOP-62): 99.2%; Activity [5]: 0.18 mol/mol; growth at 10 µM (IGROV-1): 106%
COc1cc(-c2nnc(SC/C(=N/O)c3ccccc3)n2-c2ccccc2)cc(OC)c1OC	114	61	82.1	99.5	97.9	102	105	98.8	114	81.1	108	108	68	84.6	84.5	95.8	85.2	88.5	115	95.3	growth at 10 µM (SK-MEL-28): 90.3%; growth at 10 µM (OVCAR-4): 84.8%; Activity [4]: 0.07 mol/mol; growth at 10 µM (COLO 205): 108%; growth at 10 µM (MCF7): 101%; growth at 10 µM (NCI-H460): 110%; growth at 10 µM (HOP-62): 101%; Activity [5]: 0.12 mol/mol; growth at 10 µM (IGROV-1): 99%
C=CCn1c(SC/C(=N\O)c2ccccc2)nnc1-c1ccc(OC)c(OC)c1	104	57	89	93.5	101	95.6	117	93	105	72.3	106	100	69	101	86.9	98.2	90.8	98.3	107	92.5	growth at 10 µM (SK-MEL-28): 99%; growth at 10 µM (OVCAR-4): 91%; Activity [4]: 0.09 mol/mol; growth at 10 µM (COLO 205): 106%; growth at 10 µM (MCF7): 105%; growth at 10 µM (NCI-H460): 105%; growth at 10 µM (HOP-62): 92.2%; Activity [5]: 0.17 mol/mol; growth at 10 µM (IGROV-1): 97.6%
CCn1c(SC/C(=N/O)c2ccccc2)nnc1-c1ccccc1	98.7	69	112	104	90.6	93.7	117	103	108	103	110	96.6	71	100	87.8	88.5	86	88.9	96.8	98.7	growth at 10 µM (SK-MEL-28): 106%; growth at 10 µM (OVCAR-4): 85.5%; Activity [4]: 0.06 mol/mol; growth at 10 µM (COLO 205): 115%; growth at 10 µM (MCF7): 112%; growth at 10 µM (NCI-H460): 102%; growth at 10 µM (HOP-62): 111%; Activity [5]: 0.12 mol/mol; growth at 10 µM (IGROV-1): 106%
